The source made the active and inactive calls. The calls are words filed in the database; no cut-off is given here.
Experiments:
[1] = target: T1, Tyrosine-protein phosphatase non-receptor type 1 (Homo sapiens, UniProt P18031); test: Inhibition of PTP1B (unknown origin) assessed as decrease in p-nitrophenolate formation using pNPP as substrate incubated for 15 mins by spectrophotometric method
T1 sequence (P18031 whole entry): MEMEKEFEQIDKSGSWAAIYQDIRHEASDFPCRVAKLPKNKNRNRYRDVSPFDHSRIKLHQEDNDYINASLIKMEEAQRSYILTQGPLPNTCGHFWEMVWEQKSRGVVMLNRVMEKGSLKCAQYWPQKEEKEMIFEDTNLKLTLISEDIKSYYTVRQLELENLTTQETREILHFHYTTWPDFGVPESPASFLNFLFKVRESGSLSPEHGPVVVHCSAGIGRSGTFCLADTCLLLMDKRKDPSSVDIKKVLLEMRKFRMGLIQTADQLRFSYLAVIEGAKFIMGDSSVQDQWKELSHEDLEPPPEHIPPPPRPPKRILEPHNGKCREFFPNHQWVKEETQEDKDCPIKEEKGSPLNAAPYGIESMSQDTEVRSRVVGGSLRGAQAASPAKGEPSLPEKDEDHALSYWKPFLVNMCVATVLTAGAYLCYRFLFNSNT

[2] = Antioxidant activity assessed as DPPH radical scavenging activity; type: functional
[3] = target: T1, Tyrosine-protein phosphatase non-receptor type 1; test: Inhibition of PTP1B (unknown origin) assessed as decrease in p-nitrophenolate formation using pNPP as substrate by Dixon plot analysis
In short: (§1)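 Kinetic analysis of human recombinant PTP1B with p-NPP substrate, run at several inhibitor levels. Ki was obtained from Dixon plots, and the inhibition mode from Lineweaver–Burk plots.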

[4] = target: T2, Tyrosine-protein phosphatase non-receptor type 1 (Homo sapiens) (UniProt P18031); test: Noncompetitive inhibition of PTP1B (unknown origin) assessed as decrease in p-nitrophenolate formation using pNPP as substrate by Lineweaver-Burk plot analysis; in short: as §1
T2 sequence (whole entry): T1 sequence (P18031 whole entry)

IC50 [1] [µM] | Compound | other results
12.1 | Oc1ccc(/C=C/c2cc(O)cc(O)c2O)cc1 | IC50 [2]: 400 µM
> 50 | Oc1ccc(/C=C/c2cc(O)cc(O)c2O[C@@H]2OC[C@@H](O)[C@H](O)[C@H]2O)cc1 | 
> 50 | O=C(O[C@H]1[C@H](Oc2c(O)cc(O)cc2/C=C/c2ccc(O)cc2)O[C@H](CO)[C@@H](O)[C@@H]1O)c1cc(O)c(O)c(O)c1 | 
2.1 | Oc1ccc([C@H]2Oc3ccc(/C=C/c4cc(O)cc(O)c4O)cc3[C@@H]2c2cc(O)cc(O)c2O)cc1 | Ki [3]: 1.02 µM; inhibition [4]: Active
32.2 | OC[C@H]1O[C@@H](Oc2c(O)cc(O)cc2/C=C/c2ccc3c(c2)[C@H](c2cc(O)cc(O)c2O[C@@H]2O[C@H](CO)[C@@H](O)[C@H](O)[C@H]2O)[C@@H](c2ccc(O)cc2)O3)[C@H](O)[C@@H](O)[C@@H]1O | 
> 50 | COc1cc([C@@H]2CC(=O)Oc3cc(O)c(O[C@@H]4O[C@H](CO)[C@@H](O)[C@H](O)[C@H]4O)c(/C=C/c4ccc(O)cc4)c32)ccc1O | 
> 50 | C[C@@H]1O[C@@H](Oc2c(O)cc(O)cc2/C=C/c2ccc(O)cc2)[C@H](O)[C@H](O)[C@H]1O | 
1.9 | Oc1ccc([C@@H]2Oc3ccc(/C=C/c4cc(O)cc(O)c4O)cc3[C@H]2c2cc(O)cc(O)c2O)cc1 | Ki [3]: 0.92 µM; inhibition [4]: Active
> 50 | OC[C@H]1O[C@@H](Oc2c(O)cc(O)cc2[C@H]2c3c(cc(O)c(O[C@@H]4O[C@H](CO)[C@@H](O)[C@H](O)[C@H]4O)c3/C=C/c3ccc(O)cc3)O[C@@H]2c2ccc(O)cc2)[C@H](O)[C@@H](O)[C@@H]1O | 
34.9 | OC[C@H]1O[C@@H](Oc2c(O)cc(O)cc2/C=C/c2ccc3c(c2)[C@@H](c2cc(O)cc(O)c2O[C@@H]2O[C@H](CO)[C@@H](O)[C@H](O)[C@H]2O)[C@H](c2ccc(O)cc2)O3)[C@H](O)[C@@H](O)[C@@H]1O | 
> 50 | COc1cc(/C=C/C(=O)O[C@H]2[C@H](Oc3c(O)cc(O)cc3/C=C/c3ccc(O)cc3)O[C@H](CO)[C@@H](O)[C@@H]2O)ccc1O | 
> 50 | O=COC[C@H]1O[C@@H](Oc2c(O)cc(O)cc2/C=C/c2ccc(O)cc2)[C@H](O)[C@@H](O)[C@@H]1O | 
37.6 | CC(=O)O[C@@H]1[C@@H](O)[C@H](Oc2c(O)cc(O)cc2/C=C/c2ccc(O)cc2)O[C@H](CO)[C@H]1O | 
> 50 | Oc1ccc(/C=C/c2cc(O)cc(O)c2)cc1 [RESVERATROL] | 
27.4 | COc1cc(/C=C/C(=O)O[C@@H]2[C@@H](O)[C@H](Oc3c(O)cc(O)cc3/C=C/c3ccc(O)cc3)O[C@H](CO)[C@H]2O)ccc1O | 
> 50 | O=C(O)c1cc(O)cc(O)c1C(=O)Cc1ccc(O)cc1 | 
> 50 | OC[C@H]1O[C@@H](OC[C@H]2O[C@@H](Oc3c(O)cc(O)cc3/C=C/c3ccc(O)cc3)[C@H](O)[C@@H](O)[C@@H]2O)[C@H](O)[C@@H](O)[C@@H]1O | 
> 50 | OC[C@H]1O[C@@H](Oc2c(O)cc(O)cc2/C=C/c2ccc(O)cc2)[C@H](O)[C@@H](O)[C@@H]1O | IC50 [2]: 40000 µM
> 50 | CC(=O)OC[C@H]1O[C@@H](Oc2c(O)cc(O)cc2/C=C/c2ccc(O)cc2)[C@H](O)[C@@H](O)[C@@H]1O | 
